Screens deposited in PubChem by several laboratories.
Compounds with a hit are over-represented: about 2.9% of the library has one in this group of screens.
MIN6 prolif-1: MIN6 beta-cell proliferation induction. MIN6 cells proliferation, ATPlite luminescence, 48 h; cells starved in 0.2% serum; 100% = growth in 10% serum. proliferation, % at 10 µM. actives 0.29% (n = 330,000);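 active means compounds whose signal lies at least 3.5 SD above the mean of all wells on their plate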;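 further: 0% = DMSO-treated cells in low-serum medium and 100% = 10% serum control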
Rev-erbA mod: modulators of human Rev-erb alpha DNA binding | P20393 | Rev-erbα–FITC-DNA binding, fluorescence polarization, 90 min | activity, % at 10 µM | actives 0.79% (n = 370,000);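 active means activity above about 14%, limit read from the data; passing the limit was not always enough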;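 further: 0% = DMSO wells with 35 nM protein and 100% = DMSO wells with 750 nM protein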
Target sequence (P20393 whole entry, looked up): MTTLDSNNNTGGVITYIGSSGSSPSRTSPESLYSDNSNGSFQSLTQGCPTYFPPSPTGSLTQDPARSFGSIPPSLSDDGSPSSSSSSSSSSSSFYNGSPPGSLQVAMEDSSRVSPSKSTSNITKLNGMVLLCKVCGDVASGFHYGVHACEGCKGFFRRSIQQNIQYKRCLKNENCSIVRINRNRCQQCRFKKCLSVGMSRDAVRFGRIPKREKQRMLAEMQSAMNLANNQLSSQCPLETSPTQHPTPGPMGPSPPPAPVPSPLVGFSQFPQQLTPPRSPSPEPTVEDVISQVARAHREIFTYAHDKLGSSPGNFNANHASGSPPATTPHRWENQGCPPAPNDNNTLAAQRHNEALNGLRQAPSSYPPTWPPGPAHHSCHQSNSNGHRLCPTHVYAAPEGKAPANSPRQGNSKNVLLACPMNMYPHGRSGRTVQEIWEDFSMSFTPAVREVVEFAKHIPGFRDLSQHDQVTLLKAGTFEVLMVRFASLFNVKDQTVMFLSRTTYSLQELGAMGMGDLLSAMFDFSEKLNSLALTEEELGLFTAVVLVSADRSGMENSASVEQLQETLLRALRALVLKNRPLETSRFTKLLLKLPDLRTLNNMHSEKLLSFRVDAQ
iPSC survival up: enhancers of human iPSC single-cell survival; hiPSC single-cell survival, ATPlite luminescence; 100% = ROCK inhibitor wells, 0% = DMSO; survival enhancement, % at 20 µM; actives 0.044% (n = 360,000); in the data active means survival enhancement above about 18%;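 further: cells exposed to compounds for 16 hours before the ATP read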
TAG inh: triacylglycerol accumulation inhibition; H9c2 cells, Nile Red lipid (TAG) fluorescence; cells loaded with 200 µM oleic acid; inhibition, % at 12.5 µM; actives 0.66% (n = 230,000); AID 651582;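 active means pattern-corrected inhibition of lipid staining of at least 50% with the nuclear-stain viability signal not falling by more than 50%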;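 further: 0% = DMSO wells and 100% = triacsin C control wells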
PG9 binder: small molecules binding HIV-1 gp120 antibody PG9 | AID 624416 | actives 0.43% (n = 360,000) | inhibition, % at 6.7 µM | TR-FRET gp120-PG9 antibody binding; in the data active means inhibition above about 8.5%
T cruzi inh: T. cruzi replication inhibition; T. cruzi beta-gal in NIH3T3, luminescence, 90 h; inhibition, % (no concentration beside the values); actives 1.4% (n = 300,000); AID 1885;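 active means mean inhibition across valid replicates above about 55%, limit read from the data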;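 further: signal also drops with host cell toxicity which is not excluded here; 0% = plate median of DMSO wells and 100% = zero luminescence signal; higher percent means less beta-gal luminescence so fewer parasites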
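System: Mouse NIH/3T3 fibroblasts infected with β-gal-expressing T. cruzi Tulahuen C4 | Quantity: NIH/3T3 cells, 5,000 per well | Reagent: 5000 reporter trypomastigotes per well | Dosing: Compound pinned at 50 nL/well, DMSO | Schedule: 3 h host attachment, then at least 90 h co-culture | Detection: GalScreen luminescence, 60 min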
MIN6 prolif-2: MIN6 beta-cell replication induction, confirmed | shares compounds with MIN6 prolif-1 | MIN6 beta-cell proliferation, ATPlite luminescence, 48 h; cells kept in 0.2% serum; scaled between 0.2% and 10% serum | proliferation increase, % at 50 µM | 920 tested, under 10 active;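 active means proliferation increase above 40% at any of the four tested concentrations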
An asterisk follows results filed as active; ? = inconclusive; . = no result shown.

SMILES	MIN6 prolif-1	Rev-erbA mod	iPSC survival up	TAG inh	PG9 binder	T cruzi inh	MIN6 prolif-2
CC(C)Oc1ccc(C(=O)NC2CCN(Cc3ccccc3)CC2)cc1	-0.5	4.2	-0.5	.	-0.6	32.9	.
Cc1nc(N)c(C#N)c(-c2ccc3c(c2)OCO3)c1C	5.3*	-2.5	-0.5	-11.4	1.1	-6.7	1.5
CN(C)CCCN(C(=O)c1ccco1)c1nc2c(F)cccc2s1	-3.8	2.8	-0.9	12.7	-1.4	?	.
CC(C)NC(=O)C1(C)CSCC(=O)N1CCCn1ccnc1 (centres undefined)	.	-5.8	.	.	1.1	.	.
CC(=O)Nc1ccc(N(C(=O)Cc2c[nH]c3ccccc23)C(C(=O)NC2CCCCC2)c2ccco2)cc1 (centres undefined)	0.0	2.5	-0.4	.	-0.1	-3.9	.
CCNC(=O)COC(=O)c1ccc(S(=O)(=O)N2CCCCCC2)cc1	5.4*	-4.9	-1.4	-7.3	-2.3	14.7	0.4
Nc1cc(=O)[nH]c(SCC(=O)c2ccc(F)cc2)n1	8.3*	1.4	-0.6	.	-1.3	1.9	-0.4
O=C(CN(c1ccccc1)S(=O)(=O)c1ccc(Cl)cc1)Nc1cccnc1	-3.6	-0.3	-0.5	.	-0.4	5.8	.
O=C(C[n+]1cc(-c2ccccc2)n2c1CCC2)Nc1nc(-c2ccc(F)cc2)cs1	-3.5	-2.0	-0.4	.	-0.7	-11.2	.
CC1CC(C)CN(C(=O)c2cc(S(=O)(=O)N3CCCCC3)ccc2Cl)C1 (centres undefined)	14.0*	-1.4	-0.6	-3.8	-0.7	5.9	-4.9
O=C(COc1ccccc1)NC1C(=O)N2C(C(=O)O)=C(Cl)CSC12 (centres undefined)	10.4*	6.8	-0.6	.	-0.6	-25.6	-1.3
CCCCNC(=O)[C@@H]1CCCN1S(=O)(=O)c1cccc2cccnc12	-3.5	2.0	-2.7	-3.2	0.1	.	.
COc1ccccc1-c1nnc2n1N=C(c1ccc3c(c1)OCO3)CS2	.	-0.9	.	.	.	.	.
Nc1nc(N)nc(-c2cc(F)ccc2O)n1	13.5*	5.3	-3.0	1.7	-0.7	.	-0.6
O=C(CN(c1ccccc1)S(=O)(=O)c1ccccc1[N+](=O)[O-])Nc1cccnc1	5.5*	-3.5	-0.6	.	-1.1	-1.0	-0.3
C=CCNc1nc(N)c([N+](=O)[O-])c(NCc2ccccc2)n1	8.3*	.	-0.3	.	.	-21.9	2.4
Cc1coc2cc3oc(=O)cc(C)c3cc12	7.3*	-2.7	-0.1	.	1.1	9.5	3.6
COc1ccc(-c2sc3ccc(OC)cc3c2C#CCCO)cc1	-7.9	.	1.7	-18.1	.	23.3	.
COc1ccc2c(c1OC)C(=O)N1c3ccccc3C(=O)N(c3ccc(F)cc3)C21 (centres undefined)	5.0	5.4	3.4	.	1.1	-7.5	.
O=C(OCn1ncc(Br)c(Br)c1=O)c1ccc(F)cc1	-3.0	.	-2.7	145.3	.	50.7	.
C=CCSc1nc2sc3c(c2c(=O)n1CC)CCc1ccccc1-3	-5.3	-1.5	-0.9	.	-0.4	15.0	.
Cc1ccc2nc(-c3ccc(SCC(=O)Nc4ccc5c(c4)OCCO5)nc3)[nH]c2c1	-3.2	9.2	-1.9	.	0.3	-7.7	.
Cc1ccc2nc(-c3ccc(NC(=O)CN4CCN(C(=O)c5ccco5)CC4)cc3)sc2c1	-4.5	-9.1	-4.2	.	-0.7	-15.2	.
CCOCCOC(=O)c1[nH]c2c(c1C)C(=O)CC(c1ccccc1)C2 (centres undefined)	-4.2	2.3	-0.5	.	-1.3	19.1	.
CCc1nc2ccccc2n1CC(O)COCC1CC=CCC1 (centres undefined)	12.1*	3.5	-0.1	-8.2	-1.8	-0.8	-3.1
SMILES	MIN6 prolif-1	Rev-erbA mod	iPSC survival up	TAG inh	PG9 binder	T cruzi inh	MIN6 prolif-2
CCOC(=O)c1c(C)[nH]c(C(=O)COC(=O)C2CC2C)c1C (centres undefined)	-1.0	-4.2	-4.3	-68.9	-2.7	1.6	.
COC(=O)C1=C(C)N(Cc2ccc(C(F)(F)F)cc2)C(=NCc2ccc(OC)cc2)NC1c1cccc(Cl)c1 (centres undefined)	.	-2.1	.	.	1.9	.	.
CC(C)CNC(=O)COC(=O)c1ccccc1SCC(=O)NCC(C)C	7.8*	-2.3	0.3	5.8	0.6	-1.9	1.7
Cc1ccc(S(=O)(=O)Nc2cc(S(=O)(=O)N3CCOCC3)ccc2NCC2CCCO2)cc1 (centres undefined)	14.9*	3.1	-2.4	-6.7	2.5	.	3.8
COc1ccc(C(=O)NNC(=O)c2ccc3ccccc3c2)cc1	.	20.6	2.9	1.8	-0.5	.	.
COCCC(=O)N1CCC(Oc2ccc(C(=O)N(C)C3CCCCC3)cc2)CC1	6.6*	0.4	-0.5	-5.5	-0.7	-1.9	-2.9
O=C(c1ccsc1)N1CCCC(Nc2cccc(F)c2)C1 (centres undefined)	11.6*	8.1	0.0	-2.4	1.4	-6.1	-1.5
CCOC(=O)C1C(=O)CC(C)(O)C(C(=O)OCC)C1c1ccc(N(CC)CC)cc1 (centres undefined)	5.1*	-4.5	6.7	-2.0	0.4	7.6	-1.0
O=C(O)c1ccccc1Nc1cc(Cl)c2nonc2c1[N+](=O)[O-]	-1.3	4.5	0.3	1.6	-1.0	9.1	.
Cc1nc2ccc(NC(=O)c3nn(C(C)C)c(=O)c4ccccc34)cc2s1	0.5	-1.6	-0.1	.	-1.6	-1.8	.
COc1cccc(-n2nnnc2SCC(=O)NCc2ccc3c(c2)OCO3)c1	-0.6	-5.3	0.0	.	-1.3	0.1	.
CCOC(=O)CNC(=O)CSc1nc(N(C)C)nc(N2CCOCC2)n1	5.5*	-1.1	-2.0	6.6	-0.1	0.0	2.8
COC(=O)N[C@H](CC(C)=O)c1ccccc1	12.5*	.	.	.	.	2.4	0.5
Cc1nn(-c2cc(N3CCCCCC3)ccc2[N+](=O)[O-])c(=O)c2ccccc12	0.2	1.9	4.1	.	-0.5	24.6	.
CC(NC(=O)c1ccc(F)cc1)C1CC2CCC1C2 (centres undefined)	0.0	2.5	-0.3	.	1.1	1.9	.
CC(C)c1c(C(=O)N/N=C/C=C/c2ccccc2)nnn1-c1nonc1N	11.7*	1.9	-0.7	.	-4.1	2.4	-5.9
CCN(CC)CCOC(=O)c1ccccc1Br	-1.6	-0.3	-0.4	-16.7	3.0	-15.5	.
O=C(COC(=O)C1(c2ccccc2F)CCCC1)NCc1ccc2c(c1)OCO2	1.2	5.7	-0.5	.	-0.1	11.8	.
COc1ccc(CNC(=O)CCCn2c(SCC#N)nc3cc4c(cc3c2=O)OCO4)cc1	4.8	-2.8	-3.6	.	-0.4	.	.
Nc1nonc1C(=O)NCCNC(=O)c1ccccc1F	-0.2	-1.2	-0.6	0.8	-2.5	-8.2	.
